Results reported in ChEMBL document CHEMBL1145630, “Antidiabetic activity of N-(6-substituted-1,3-benzothiazol-2-yl)benzenesulfonamides” (2008).

Columns and labels:
[1] = biological target: 11-beta-hydroxysteroid dehydrogenase 1 (Homo sapiens) (UniProt P28845); assay: Inhibition of human 11beta-HSD1 expressed in HEK293 cells at 10 uM by scintillation proximity assay; type: cell-based
Outline: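 Cell-based scintillation proximity assay in HEK293 cells stably transfected with full-length human hsd11b1, grown in DMEM. Compounds were added at 1% final DMSO with 20 nM tritiated cortisone (final), 2 h at 37 °C. Medium was mixed with anti-mouse YSi SPA beads and anti-cortisol antibody in Tris-HCl pH 7.0 buffer, 2 h at room temperature. Inhibition was calculated against an uninhibited control.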

Rattus norvegicus [2] = assay: Antidiabetic effect in streptozo-nicotinamide rat model of diabetes assessed as change in blood glucose level at 100 mg/kg, po after 3 hrs relative to control; type: functional
Outline: (§1)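 Type 2 diabetes was induced in overnight-fasted rats with i.p. streptozotocin 65 mg/kg, given 15 min after i.p. nicotinamide 110 mg/kg. Rats with glucose above 250 mg/dL at 72 h were used, n = 5 per group. Compounds were suspended in 1% Tween 80 and given orally. Controls received vehicle; glibenclamide 5 mg/kg was the reference. Caudal-vein glucose was read by glucose-oxidase glucometer at 0, 1, 3, 5 and 7 h.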

Rattus norvegicus [3] = assay: Antidiabetic effect in streptozo-nicotinamide rat model of diabetes assessed as change in blood glucose level at 100 mg/kg, po after 7 hrs relative to control; type: functional; outline: as §1
Rattus norvegicus [4] = assay: Antidiabetic effect in streptozo-nicotinamide rat model of diabetes assessed as change in blood glucose level at 100 mg/kg, po after 5 hrs relative to control; type: functional; outline: as §1
Rattus norvegicus [5] = assay: Antidiabetic effect in streptozo-nicotinamide rat model of diabetes assessed as change in blood glucose level at 100 mg/kg, po after 1 hr relative to control; type: functional; outline: as §1

Sequence of 11-beta-hydroxysteroid dehydrogenase 1 (Homo sapiens) (P28845 whole entry, looked up): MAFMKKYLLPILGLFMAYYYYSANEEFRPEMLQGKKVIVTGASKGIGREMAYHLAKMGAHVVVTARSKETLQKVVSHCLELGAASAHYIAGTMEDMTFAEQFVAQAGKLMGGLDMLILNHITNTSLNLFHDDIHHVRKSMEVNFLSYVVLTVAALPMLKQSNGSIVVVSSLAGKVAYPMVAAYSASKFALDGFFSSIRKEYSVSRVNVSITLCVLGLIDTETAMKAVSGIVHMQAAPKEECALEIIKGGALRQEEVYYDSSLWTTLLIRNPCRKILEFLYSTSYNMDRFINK

Compound | inhibition [1] [%] | Activity (Rattus norvegicus [2]) [%] | Activity (Rattus norvegicus [3]) [%] | Activity (Rattus norvegicus [4]) [%] | Activity (Rattus norvegicus [5]) [%]
COc1ccc(S(=O)(=O)Nc2nc3ccc([N+](=O)[O-])cc3s2)cc1 | 25.6 | 49 | 29 | 19.1 | 77.1
CC(=O)Nc1ccc(S(=O)(=O)Nc2nc3ccc([N+](=O)[O-])cc3s2)cc1 | 7.69 | 11.8 | 30 | 4 | 37.2
Cc1ccc2nc(NS(=O)(=O)c3ccc(Cl)cc3)sc2c1 | 27.2 | 36.1 | 21.4 | 12.2 | 34
CCOc1ccc2nc(NS(=O)(=O)c3ccc([N+](=O)[O-])cc3)sc2c1 | 15.5 | – | – | – | –
Cc1ccc2nc(NS(=O)(=O)c3ccc([N+](=O)[O-])cc3)sc2c1 | 11.1 | – | – | – | –
COc1ccc(Cl)cc1C(=O)NCCc1ccc(S(=O)(=O)NC(=O)NC2CCCCC2)cc1 [GLYBURIDE] | – | 32.6 | 55.4 | 51.5 | 78
COc1ccc2nc(NS(=O)(=O)c3ccccc3)sc2c1 | 37.6 | 62.9 | 53.2 | 31.5 | 78.1
COc1ccc2nc(NS(=O)(=O)c3ccc([N+](=O)[O-])cc3)sc2c1 | 53.3 | 42.5 | 27.8 | 18.1 | 69.7
CCOc1ccc2nc(NS(=O)(=O)c3ccc(C)cc3)sc2c1 | 16.4 | – | – | – | –
